Source: ChEMBL document CHEMBL4261522, “Discovery of potential antifungal triazoles: design, synthesis, biological evaluation, and preliminary antifungal mechanism exploration” (Medchemcomm, 2017)
Values after ≈ are worked out from the molar mass of the structure shown. Active and inactive are the calls of the source. No cut-off for these calls is given here.

How the values were obtained:
[1] = tested on: Candida albicans; assay: Antifungal activity against Candida albicans by two-fold serial dilution method; type: functional
Method in brief: (§1)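 MIC by standard two-fold serial dilution in 96-well microplates following NCCLS guidelines. Strains were supplied by Southwest University School of Pharmaceutical Sciences and Third Military Medical University College of Pharmacy.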

[2] = tested on: Kregervanrija fluxuum; assay: Antifungal activity against Candida mycoderma by two-fold serial dilution method; type: functional; method in brief: as §1
[3] = tested on: Aspergillus flavus; assay: Antifungal activity against Aspergillus flavus by two-fold serial dilution method; type: functional; method in brief: as §1
[4] = tested on: Cyberlindnera jadinii; assay: Antifungal activity against Candida utilis by two-fold serial dilution method; type: functional; settings: Williopsis jadinii; method in brief: as §1
[5] = tested on: Saccharomyces cerevisiae; assay: Antifungal activity against Saccharomyces cerevisiae by two-fold serial dilution method; type: functional; method in brief: as §1
[6] = tested on: Saccharomyces cerevisiae; assay: Potency index, ratio of miconazole MIC to compound MIC for Saccharomyces cerevisiae; type: functional
[7] = tested on: Aspergillus flavus; assay: Potency index, ratio of fluconazole MIC to compound MIC for Aspergillus flavus by two-fold serial dilution method; type: functional
[8] = tested on: Aspergillus flavus; assay: Potency index, ratio of miconazole MIC to compound MIC for Aspergillus flavus by two-fold serial dilution method; type: functional
[9] = tested on: Cyberlindnera jadinii; assay: Potency index, ratio of miconazole MIC to compound MIC for Candida utilis by two-fold serial dilution method; type: functional
[10] = tested on: Calf thymus DNA; assay: Inhibition of neural red dye binding to calf thymus DNA by UV absorption spectral analysis; type: nucleic-acid assay; settings: Bos taurus
[11] = tested on: Calf thymus DNA; assay: Binding affinity to calf thymus DNA assessed as hypochromic effect between compound and DNA by UV absorption spectral analysis; type: nucleic-acid assay; settings: Bos taurus
Method in brief: (§2)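 UV absorption of the compound–DNA complex compared with the summed absorbance of free DNA and free compound. A measured value below the sum was read as hypochromism and one above it as hyperchromism.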

[12] = tested on: Calf thymus DNA; assay: Binding affinity to calf thymus DNA assessed as iodide quenching by measuring Stern-Volmer quenching constant by fluorescence spectral analysis (reference value: 11.6 +/- 0.067 L/mol); type: nucleic-acid assay; settings: Bos taurus
Method in brief: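 Fluorescence titration with KI as quencher, 0–12 × 10–3 mol L–1 in 2 × 10–3 mol L–1 steps. Compound at 1.0 × 10–5 mol L–1, alone or with DNA at 2.0 × 10–5 mol L–1. Run at 298 K with excitation at 290 nm. Quenching constant taken from a Stern–Volmer plot of F0/F against KI.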

[13] = tested on: Calf thymus DNA; assay: Binding affinity to calf thymus DNA by UV absorption spectral analysis; type: nucleic-acid assay; settings: Bos taurus
[14] = tested on: Calf thymus DNA; assay: Binding affinity to calf thymus DNA assessed as hyperchromic effect between compound and DNA by UV absorption spectral analysis; type: nucleic-acid assay; settings: Bos taurus; method in brief: as §2
[15] = tested on: Kregervanrija fluxuum; assay: Potency index, ratio of miconazole MIC to compound MIC for Candida mycoderma; type: functional

CCCCCCCCCCCCOC(Cn1cncn1)c1ccc(F)cc1F (stereo unspecified)
MIC [1]: > 256 µg/mL
MIC [2]: > 256 µg/mL
MIC [3]: 128 µg/mL (≈ 325 µM)
MIC [4]: > 256 µg/mL
MIC [5]: 8 µg/mL (≈ 20.3 µM)
Ratio [6]: 4

Fc1ccc(C(Cn2c[n+](Cc3ccc(Cl)cc3Cl)cn2)OCc2ccc(Cl)cc2Cl)c(F)c1.[Cl-] (stereo unspecified)
MIC [1]: 16 µg/mL
MIC [2]: 32 µg/mL
MIC [3]: 32 µg/mL
MIC [4]: 8 µg/mL
MIC [5]: 64 µg/mL

Fc1ccc(C(Cn2c[n+](Cc3ccccc3F)cn2)OCc2ccccc2F)c(F)c1.[Cl-] (stereo unspecified)
MIC [1]: 32 µg/mL
MIC [2]: 8 µg/mL
MIC [3]: 64 µg/mL
MIC [4]: 32 µg/mL
MIC [5]: 32 µg/mL

Fc1ccc(C(Cn2cncn2)OCc2ccccc2Cl)c(F)c1 (stereo unspecified)
MIC [1]: 8 µg/mL (≈ 22.9 µM)
MIC [2]: 8 µg/mL (≈ 22.9 µM)
MIC [3]: 16 µg/mL (≈ 45.7 µM)
MIC [4]: 8 µg/mL (≈ 22.9 µM)
MIC [5]: 16 µg/mL (≈ 45.7 µM)

Fc1ccc(C(Cn2cncn2)OCCCCCCOC(Cn2cncn2)c2ccc(F)cc2F)c(F)c1 (stereo unspecified)
MIC [1]: 256 µg/mL (≈ 481 µM)
MIC [2]: 256 µg/mL (≈ 481 µM)
MIC [3]: 256 µg/mL (≈ 481 µM)
MIC [4]: > 256 µg/mL
MIC [5]: 128 µg/mL (≈ 240 µM)

Clc1ccc(COC(Cn2ccnc2)c2ccc(Cl)cc2Cl)c(Cl)c1 (stereo unspecified) [MICONAZOLE]
MIC [1]: 4 µg/mL (≈ 9.61 µM)
MIC [2]: 8 µg/mL (≈ 19.2 µM)
MIC [3]: 256 µg/mL (≈ 615 µM)
MIC [4]: 16 µg/mL (≈ 38.4 µM)
MIC [5]: 32 µg/mL (≈ 76.9 µM)

O=[N+]([O-])c1ccc(COC(Cn2cncn2)c2ccc(F)cc2F)cc1 (stereo unspecified)
MIC [1]: > 256 µg/mL
MIC [2]: > 256 µg/mL
MIC [3]: > 256 µg/mL
MIC [4]: > 256 µg/mL
MIC [5]: > 256 µg/mL

Fc1ccc(COC(Cn2c[n+](Cc3ccc(F)cc3F)cn2)c2ccc(F)cc2F)c(F)c1.[Cl-] (stereo unspecified)
MIC [1]: > 256 µg/mL
MIC [2]: > 256 µg/mL
MIC [3]: > 256 µg/mL
MIC [4]: > 256 µg/mL
MIC [5]: 128 µg/mL

OC(Cn1cncn1)c1ccc(F)cc1F (stereo unspecified)
MIC [1]: 128 µg/mL (≈ 568 µM)
MIC [2]: 256 µg/mL (≈ 1140 µM)
MIC [3]: > 256 µg/mL
MIC [4]: 256 µg/mL (≈ 1140 µM)
MIC [5]: > 256 µg/mL

Fc1ccc(C(Cn2cncn2)OCc2cccc(Cl)c2)c(F)c1 (stereo unspecified)
MIC [1]: 16 µg/mL (≈ 45.7 µM)
MIC [2]: 16 µg/mL (≈ 45.7 µM)
MIC [3]: 32 µg/mL (≈ 91.5 µM)
MIC [4]: 8 µg/mL (≈ 22.9 µM)
MIC [5]: 16 µg/mL (≈ 45.7 µM)

Cc1cc(=O)oc2cc(OCCCCOC(Cn3cncn3)c3ccc(F)cc3F)ccc12 (stereo unspecified)
MIC [1]: 4 µg/mL (≈ 8.78 µM)
MIC [2]: 2 µg/mL (≈ 4.39 µM)
MIC [3]: 32 µg/mL (≈ 70.3 µM)
MIC [4]: 16 µg/mL (≈ 35.1 µM)
MIC [5]: 4 µg/mL (≈ 8.78 µM)

Fc1ccc(COC(Cn2cncn2)c2ccc(F)cc2F)c(F)c1 (stereo unspecified)
MIC [1]: 4 µg/mL (≈ 11.4 µM)
MIC [2]: 8 µg/mL (≈ 22.8 µM)
MIC [3]: 16 µg/mL (≈ 45.5 µM)
Ratio [7]: 16
Ratio [8]: 16
MIC [4]: 4 µg/mL (≈ 11.4 µM)
MIC [5]: 4 µg/mL (≈ 11.4 µM)

Fc1ccc(C(Cn2cncn2)OCc2ccc(Cl)cc2Cl)c(F)c1 (stereo unspecified)
MIC [1]: 8 µg/mL (≈ 20.8 µM)
MIC [2]: 16 µg/mL (≈ 41.6 µM)
MIC [3]: 16 µg/mL (≈ 41.6 µM)
Ratio [7]: 16
Ratio [8]: 16
MIC [4]: 4 µg/mL (≈ 10.4 µM)
MIC [5]: 8 µg/mL (≈ 20.8 µM)

Fc1ccc(C(Cn2cncn2)OCc2ccc(Cl)cc2)c(F)c1 (stereo unspecified)
MIC [1]: 8 µg/mL (≈ 22.9 µM)
MIC [2]: 16 µg/mL (≈ 45.7 µM)
MIC [3]: 8 µg/mL (≈ 22.9 µM)
MIC [4]: 4 µg/mL (≈ 11.4 µM)
MIC [5]: 16 µg/mL (≈ 45.7 µM)

Fc1ccc(C(Cn2cncn2)OCc2ccccc2F)c(F)c1 (stereo unspecified)
MIC [1]: 0.5 µg/mL (≈ 1.5 µM)
MIC [2]: 2 µg/mL (≈ 6 µM)
MIC [3]: 32 µg/mL (≈ 96 µM)
Ratio [7]: 8
Ratio [8]: 8
MIC [4]: 4 µg/mL (≈ 12 µM)
MIC [5]: 16 µg/mL (≈ 48 µM)

CCCCCCOC(Cn1cncn1)c1ccc(F)cc1F (stereo unspecified)
MIC [1]: 64 µg/mL (≈ 207 µM)
MIC [2]: 32 µg/mL (≈ 103 µM)
MIC [3]: 32 µg/mL (≈ 103 µM)
MIC [4]: 16 µg/mL (≈ 51.7 µM)
MIC [5]: 32 µg/mL (≈ 103 µM)

O=[N+]([O-])c1ccc(COC(Cn2c[n+](Cc3ccc([N+](=O)[O-])cc3)cn2)c2ccc(F)cc2F)cc1.[Cl-] (stereo unspecified)
MIC [1]: 8 µg/mL
MIC [2]: 16 µg/mL
MIC [3]: 16 µg/mL
MIC [4]: 32 µg/mL
MIC [5]: 64 µg/mL

CCCCOC(Cn1cncn1)c1ccc(F)cc1F (stereo unspecified)
MIC [1]: 64 µg/mL (≈ 228 µM)
MIC [2]: 64 µg/mL (≈ 228 µM)
MIC [3]: 128 µg/mL (≈ 455 µM)
Ratio [9]: 2
MIC [4]: 8 µg/mL (≈ 28.4 µM)
MIC [5]: 128 µg/mL (≈ 455 µM)

Fc1ccc(C(Cn2cncn2)OCCOC(Cn2cncn2)c2ccc(F)cc2F)c(F)c1 (stereo unspecified)
MIC [1]: 64 µg/mL (≈ 134 µM)
MIC [2]: 256 µg/mL (≈ 537 µM)
MIC [3]: 256 µg/mL (≈ 537 µM)
MIC [4]: 8 µg/mL (≈ 16.8 µM)
MIC [5]: 8 µg/mL (≈ 16.8 µM)

Cc1cc(=O)oc2cc(OCCOC(Cn3cncn3)c3ccc(F)cc3F)ccc12 (stereo unspecified)
MIC [1]: 128 µg/mL (≈ 299 µM)
MIC [2]: 256 µg/mL (≈ 599 µM)
MIC [3]: 256 µg/mL (≈ 599 µM)
MIC [4]: 256 µg/mL (≈ 599 µM)
MIC [5]: 128 µg/mL (≈ 299 µM)

Fc1ccc(C(Cn2cncn2)OCCCCOC(Cn2cncn2)c2ccc(F)cc2F)c(F)c1 (stereo unspecified)
MIC [1]: 128 µg/mL (≈ 254 µM)
MIC [2]: 128 µg/mL (≈ 254 µM)
MIC [3]: 64 µg/mL (≈ 127 µM)
MIC [4]: 128 µg/mL (≈ 254 µM)
MIC [5]: 64 µg/mL (≈ 127 µM)

OC(Cn1cncn1)(Cn1cncn1)c1ccc(F)cc1F [FLUCONAZOLE]
MIC [1]: 1 µg/mL (≈ 3.27 µM)
MIC [2]: 4 µg/mL (≈ 13.1 µM)
MIC [3]: 256 µg/mL (≈ 836 µM)
MIC [4]: 8 µg/mL (≈ 26.1 µM)
MIC [5]: 16 µg/mL (≈ 52.2 µM)

Fc1ccc(C(Cn2c[n+](Cc3ccc(Cl)c(Cl)c3)cn2)OCc2ccc(Cl)c(Cl)c2)c(F)c1.[Cl-] (stereo unspecified)
MIC [1]: 32 µg/mL
MIC [2]: 64 µg/mL
MIC [3]: 64 µg/mL
MIC [4]: 32 µg/mL
MIC [5]: 16 µg/mL

Fc1ccc(C(Cn2cncn2)OCc2ccc(Cl)c(Cl)c2)c(F)c1 (stereo unspecified)
MIC [1]: 1 µg/mL (≈ 2.6 µM)
MIC [2]: 4 µg/mL (≈ 10.4 µM)
MIC [3]: 8 µg/mL (≈ 20.8 µM)
inhibition [10]: Dose-dependent effect
Activity [11]: Active
Ratio [7]: 32
Ratio [8]: 32
MIC [4]: 1 µg/mL (≈ 2.6 µM)
MIC [5]: 0.5 µg/mL (≈ 1.3 µM)
KSV [12]: 10.7 L/mol
Ratio [6]: 64
Activity [13]: Dose-dependent effect
K [13]: 1.04 ×10⁴ L/mol

Cc1cc(=O)oc2cc(OCCCCCCOC(Cn3cncn3)c3ccc(F)cc3F)ccc12 (stereo unspecified)
MIC [1]: 2 µg/mL (≈ 4.14 µM)
MIC [2]: 1 µg/mL (≈ 2.07 µM)
Activity [14]: Active
MIC [3]: 16 µg/mL (≈ 33.1 µM)
inhibition [10]: Dose-dependent effect
MIC [4]: 16 µg/mL (≈ 33.1 µM)
MIC [5]: 16 µg/mL (≈ 33.1 µM)
Activity [13]: Dose-dependent effect
K [13]: 5.06 ×10⁴ L/mol

CCCCCCCCOC(Cn1cncn1)c1ccc(F)cc1F (stereo unspecified)
MIC [1]: 4 µg/mL (≈ 11.9 µM)
MIC [2]: 16 µg/mL (≈ 47.4 µM)
MIC [3]: 128 µg/mL (≈ 379 µM)
MIC [4]: 16 µg/mL (≈ 47.4 µM)
MIC [5]: 16 µg/mL (≈ 47.4 µM)

CCCOC(Cn1cncn1)c1ccc(F)cc1F (stereo unspecified)
MIC [1]: 4 µg/mL (≈ 15 µM)
MIC [2]: 1 µg/mL (≈ 3.74 µM)
MIC [3]: 128 µg/mL (≈ 479 µM)
MIC [4]: 32 µg/mL (≈ 120 µM)
MIC [5]: 64 µg/mL (≈ 239 µM)
Ratio [15]: 8
